Hits are enriched below; roughly 1.2% of the tested compounds scored in any of these assays.
procasp3 activ: procaspase-3 (human) activation; P42574; recombinant procaspase-3 D3A, Ac-DEVD-pNA absorbance 405 nm; activation, % at 8.5 µM; actives 0.11% (n = 330,000);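 active = activation above the mean of all tested compounds plus 3 SD, cut at about 21% in these data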;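 also: 0% = DMSO alone and 100% = DMSO wells spiked with extra 5 µM PC-3 D3A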
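Evaluation: percent activation relative to control range; Material: Procaspase-3 D3A mutant, all three cleavage aspartates alanine; Compound: single dose, 8.5 µM nominal compound, 0.8% DMSO; Replication: one well per compound; Signal: absorbance at 405 nm, 0 and 120 min; Schedule: 1 h preincubation plus 2 h reaction at 25 °C.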
ASAP1 GAP inh: blocks human ASAP1-stimulated Arf1 GTP hydrolysis; actives 0.19% (n = 360,000); Q9ULH1; inhibition, % at 16.5 µM; GDP FP detection; in the data active = inhibition above about 25%;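 also: 0% = vehicle with enzyme and substrate and 100% = no enzyme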
Target sequence (Q9ULH1 325-724 limits assumed): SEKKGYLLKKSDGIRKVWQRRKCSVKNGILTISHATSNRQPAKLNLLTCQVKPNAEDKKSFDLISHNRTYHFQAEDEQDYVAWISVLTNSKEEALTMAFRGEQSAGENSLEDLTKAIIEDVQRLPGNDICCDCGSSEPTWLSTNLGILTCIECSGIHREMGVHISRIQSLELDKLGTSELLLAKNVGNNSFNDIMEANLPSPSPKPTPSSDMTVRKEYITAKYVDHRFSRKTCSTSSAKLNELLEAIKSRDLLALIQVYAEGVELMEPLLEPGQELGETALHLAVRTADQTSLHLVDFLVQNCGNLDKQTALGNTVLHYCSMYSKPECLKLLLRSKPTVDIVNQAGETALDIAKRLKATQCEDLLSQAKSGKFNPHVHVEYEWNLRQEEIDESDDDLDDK
ARFGAP1 inh: inhibits rat ARF GTPase activating protein 1; actives 0.26% (n = 360,000); Arfgap1-stimulated ARF1 GTP hydrolysis, GDP FP detection; inhibition, % at 16.5 µM;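 active = inhibition above a per-plate limit, mean inhibition of low control wells plus 3 SD, cut at about 25% in these data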;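 also: 0% = DMSO wells with enzyme and 100% = wells lacking Arfgap1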
Target sequence (Q62848 1-136 limits assumed): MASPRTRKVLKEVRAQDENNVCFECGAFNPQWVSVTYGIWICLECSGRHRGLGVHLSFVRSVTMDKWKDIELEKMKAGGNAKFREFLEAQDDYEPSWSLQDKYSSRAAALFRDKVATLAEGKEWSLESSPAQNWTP
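system = rat Arfgap1 catalytic domain, aa 1-136 | technique = FP, GDP Alexa 633 tracer displaced from anti-GDP antibody, 620/688 nm | compound = one concentration, 16.5 µM, DMSO 1.26% | medium = HEPES-based buffer, pH 7.5 | timing = compound-enzyme preincubation 20 min, reaction 120 min, detection 60 min, 25 °C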
procasp7 counter: counter-screen for procaspase-3 activators: activators of human procaspase-7. P55210. recombinant procaspase-7, Ac-DEVD-pNA absorbance 405 nm; D23A/D198A/D206A triple mutant, cannot self-cleave; scale: DMSO 0, 5 µM enzyme 100. activation, % at 8.5 µM. actives 0.093% (n = 330,000). AID 463210;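 active = percent activation above the screen-wide mean plus 3 SD, cut at about 25% in these data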
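Assay system: Uncleavable procaspase-7 mutant enzyme | Input: 2 µM procaspase-7 mutant as dispensed | Timing: 1 h compound preincubation, 2 h substrate cleavage, 25 °C | Repeats: One well per compound | Control set: DMSO wells as 0%, DMSO with 5 µM added PC-7 as 100% | Technique: Epi-absorbance of released pNA at 405 nm, two timepoints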
LANA-H2B inh: blocks KSHV LANA binding to histone H2A/H2B | cell-free LANA-H2A/H2B peptide, fluorescence polarization | actives 0.6% (n = 320,000) | inhibition, % (test concentration not listed); in the data active = inhibition mostly above about 10%, no sharp cut-off; inactive = mostly below about 6.7%
CR mimetic SO: caloric restriction mimetics inhibiting age-related superoxide in yeast; S. cerevisiae aged cells, superoxide DHE fluorescence; stronger effect = lower value; superoxide response (% of plate mean), % at 10 µM; actives 0.18% (n = 330,000); AID 2690;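 active = superoxide response under a set limit, about three screen SD below normal, cut at about 65% in these data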;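 also: yeast aged for seven days with compound at 30 °C before DHE staining; 100% = average MFI of all compound-treated wells on the plate with controls excluded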
CR mimetic CP: yeast aging superoxide inhibition, cherry pick confirmation. shares compounds with CR mimetic SO. S. cerevisiae aging, superoxide DHE fluorescence; stronger effect = lower value. superoxide response (% of plate), % at 10 µM. actives 1% (n = 850);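 active = superoxide signal below 65% of the plate average of sample wells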;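 also: cells aged with compound for 7 days at 30 degrees C before staining; 100% equals mean DHE fluorescence of all compound wells on the plate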
DHE counter: compound alters DHE oxidation or fluorescence in yeast. shares compounds with CR mimetic SO. S. cerevisiae BY4741, flow cytometry; stronger effect = lower value. AID 435000. 850 tested, under 10 active. fluorescence response, % at 10 µM;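 active = fluorescence response below 15%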;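 also: percent of the mean fluorescence averaged over all compound wells on the plate; lower means stronger quenching of DHE signal or ROS scavenging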
Starred values were filed as active, the others as inactive; nt = no result given.

SMILES	procasp3 activ	ASAP1 GAP inh	ARFGAP1 inh	procasp7 counter	LANA-H2B inh	CR mimetic SO	CR mimetic CP	DHE counter
COC(=O)Cc1nnn2c1[C@@H](C)[C@@H](c1ccccc1Br)OC[C@H](C)C2	nt	-5.6	-5.1	nt	nt	nt	nt	nt
COc1ccc(-n2c(N)c(C(=O)NCc3ccco3)sc2=S)cc1	-3.6	16.0	8.3	-10.9	-3.4	104.6	nt	nt
CC1(C(=O)Nc2ccc3c(c2)OCO3)CCN1Cc1ccccc1OC(F)F (stereo not drawn)	nt	0.2	-2.9	nt	nt	nt	nt	nt
CC(=O)Nc1ccc(S(=O)(=O)N2CCCC2)cc1	0.8	-7.0	-3.0	-1.6	7.5	101.0	98.4	114.6
CCOC(=O)C1=C(C(=O)OCC)C2N(Cc3ccc(C#N)cc3)c3ccccc3[C@@]23C[C@@H](C(=O)OC)N(S(=O)(=O)c2c(C)noc2C)C3=N1 (stereo partly drawn)	nt	7.7	-3.7	nt	nt	nt	nt	nt
O=C(OCCCc1cc2ccccc2c(=O)o1)c1ccc2c(c1)OCO2	9.4	2.2	-1.6	9.7	3.7	81.2	nt	nt
CCOC(=O)CCC(NC(=O)CCCCCCCC(=O)NC(CCC(=O)OCC)C(=O)OCC)C(=O)OCC (stereo not drawn)	9.2	0.3	7.7	0.6	0.1	101.1	nt	nt
COCC(=O)Nc1ccc(S(=O)(=O)N2CCCC2)cc1	1.4	-1.5	13.3	-16.2	-3.5	88.0	99.4	100.5
O=C(N=Nc1c(O)[nH]c2ccc(F)cc12)c1ccc(NS(=O)(=O)c2cccs2)cc1	-7.2	6.3	1.8	-13.5	2.0	89.0	nt	nt
COc1ccccc1-c1cnc(C(O)c2cccc(C)c2C)[nH]1 (stereo not drawn)	nt	-3.5	8.6	nt	nt	nt	nt	nt
CCC(C)c1ccc(C(C)NC(=S)NC2CCCCC2)cc1 (stereo not drawn)	-3.3	3.6	-1.8	-4.9	0.3	50.4*	83.6	90.4
COCc1nnc(NC(=O)c2ccc(S(=O)(=O)N3CCCc4ccccc43)cc2)o1	-4.2	11.0	-6.7	3.2	-2.4	96.4	101.5	95.5
COc1ccc(NC(=O)C2CCCN2S(=O)(=O)c2ccc3c(c2)C(C)(C)C(=O)N3C)cc1 (stereo not drawn)	nt	6.8	-2.9	nt	nt	nt	nt	nt
COc1ccc(N2CCN(C(=O)c3cccnc3)CC2)c([N+](=O)[O-])c1	4.4	7.7	5.3	5.6	-0.1	98.3	101.2	93.7
CCn1c(=O)c2c(O)cc(=O)oc2c2ccccc21	7.0	-10.3	-1.0	-0.5	2.9	47.9*	81.8	101.3
Cc1c(C(=O)N2CCN(c3cccc(Cl)c3)CC2)cccc1[N+](=O)[O-]	2.1	-0.2	-7.2	-1.7	6.2	95.6	94.4	98.0
CCc1ccccc1OCC(=O)OCC(=O)N1CC(=O)Nc2ccccc21	2.4	-6.2	-2.9	2.6	-3.3	90.7	nt	nt
O=C(O)CCC(=O)N1N=C(c2ccccc2)CC1c1cccs1 (stereo not drawn)	3.5	3.1	-0.4	-3.6	0.6	110.2	nt	nt
O=C(Nc1ccc(Cl)c(Cl)c1)c1ccc(Cl)c(Cl)c1	5.8	4.3	4.1	-5.0	-0.5	89.0	nt	nt
Cc1ccc(C(=O)N2CCN(c3ccc(Cl)cc3)CC2)cc1	-5.7	-10.7	-5.2	-1.2	0.3	107.2	106.1	91.8
Cn1cc(C2CC(c3ccccc3)=NN2C(=O)c2ccccc2)c2ccccc21 (stereo not drawn)	0.0	-11.5	18.2	-5.8	-3.1	59.2*	93.3	102.6
O=C(COC(=O)c1ccc(O)cc1O)Nc1ccc(Cl)cn1	13.3	10.8	9.8	7.1	2.3	120.0	nt	nt
Cc1ccc(NC(=O)Cn2c3ccc(F)cc3c3nc4n(c(=O)c32)CCS4)cc1F	-2.7	-3.2	9.6	-2.2	2.9	131.7	nt	nt
CCN1CCN(c2ccc(S(=O)(=O)N3CCOCC3)cc2NC(=O)c2ccc(Cl)s2)CC1	0.7	9.8	1.4	-7.6	-5.1	101.3	nt	nt
O=c1cc(O)c2c(=O)n(-c3ccccc3)c3ccccc3c2o1	1.8	4.8	9.1	0.3	-3.0	75.3	95.5	94.8
CSc1ncc(Cl)c(C(=O)Nc2cccc(Cl)c2)n1	-1.3	10.3	-1.2	-0.1	7.3	94.4	95.8	99.2

Assay outcomes (PubChem)
